Experimental data pooled from the literature.
Each line is one published result; the experiments were not run side by side.
Target: Ephrin type-A receptor 4 (EPHA4, Homo sapiens, UniProt P54764)

SMILES | assay | conditions | remaining binding
c1ccc(N2CCN(Cc3nc4ccccc4[nH]3)CC2)nc1 | cell-free assay, competition with immobilised ligand | 1 µM | 100%
CCN1CCN(Cc2ccc(C(=O)Nc3ccc(C)c(Oc4ccc5c(c4)CC(=O)N5)c3)cc2C(F)(F)F)CC1 | binding, competition with immobilised ligand | 1 µM | 100%
CN(CCCC(F)(F)F)c1nccc(-c2cnn3ncccc23)n1 | binding | 1 µM | 100%
C=CC(=O)N1CCC(C(=O)NCC(=O)N2CCN(c3nc(-c4cnc(N)nc4C(F)F)nc(N4CCOCC4)n3)CC2)CC1 | binding, competition with immobilised ligand | 1 µM | 94%
CN(c1nccc(-c2cnn3ncccc23)n1)C1CC1 | binding | 1 µM | 100%
O=C(Nc1c[nH]nc1C(=O)NC1CCNCC1)c1cc(F)cc(F)c1 | binding, competition with immobilised ligand | 1 µM | 100%
Cc1c(NC(=O)c2cc(C(N)=O)nc3cc(F)ccc23)c(C(F)(F)F)nn1Cc1ccc(C(C)(C)C)cc1 | cell-free assay, competition with immobilised ligand | 1 µM | 100%
N[C@H]1CCN(c2nccc(-c3cnn4ncccc34)n2)C1 | binding | 1 µM | 100%
C[C@@H]1CN(c2cc(-c3n[nH]c4ccc(OC5(C)CC5)cc34)ncn2)C[C@H](C)O1 | cell-free assay, competition with immobilised ligand | 0.1 µM | 89%
C[C@@H]1CCN(c2nccc(-c3cnn4ncccc34)n2)C1 | binding | 1 µM | 100%
C[C@@H](c1ccc(-n2cnc3c(N)ncnc32)cc1)N1CCc2nn(C)c(Cc3ccccc3)c2C1=O | binding, competition with immobilised ligand | 0.1 µM | 97%
O=c1nc(-c2ccccn2)sc2ccccc12 | cell-free assay, competition with immobilised ligand | 1 µM | 100%
F[C@@H]1CCN(c2nccc(-c3cnn4ncccc34)n2)C1 | binding | 1 µM | 100%
Cc1cnc(Nc2ccc(C(=O)N3CCC(N4CCCC4)CC3)cc2)nc1-c1cc2ccccc2s1 | binding, competition with immobilised ligand | 1 µM | 57%
COc1cnc(Nc2cccc(S(N)(=O)=O)c2)nc1N1CCN(c2ccccc2)C(=O)C1 | binding, competition with immobilised ligand | 1 µM | 100%
CNCc1ccccc1-c1csc([C@@H](C)Nc2nc(C)nc3cc(OC)c(OC)cc23)c1 | cell-free assay, competition with immobilised ligand | 1 µM | 79%
CN(C)c1nccc(-c2cnc3ncccn23)n1 | binding | 1 µM | 100%
CC(=O)c1c(NS(C)(=O)=O)c2cc(-c3ccc(Cl)cc3)c(-c3ccc(Cl)cc3Cl)nc2n(C)c1=O | cell-free assay, competition with immobilised ligand | 1 µM | 98%
O=C(c1ccc(Nc2nccc(-c3cc4ccccc4s3)n2)cc1)N1CCC(N2CCCC2)CC1 | binding, competition with immobilised ligand | 1 µM | 91%
CC1CCCN1c1nccc(-c2cnn3ncccc23)n1 (stereo not shown) | binding | 1 µM | 97%
CC(=O)Nc1c(C(C)=O)c(=O)n(C)c2nc(-c3ccc(Cl)cc3Cl)c(-c3ccc(Cl)cc3)cc12 | cell-free assay, competition with immobilised ligand | 1 µM | 96%
O=C(NCCCN1CCOCC1)c1ccc(Nc2ncc(Cl)c(-c3ccc(Cl)s3)n2)cc1 | binding, competition with immobilised ligand | 1 µM | 89%
